Source: ChEMBL document CHEMBL4052590, “Anti-Osteoporotic Activity of Harpagoside by Upregulation of the BMP2 and Wnt Signaling Pathways in Osteoblasts and Suppression of Differentiation in Osteoclasts” (J Nat Prod, 2017)
Active and inactive are the calls of the source. The rule behind the calls is not given here.

Key:
MC3T3-E1 [1] = assay: Antiosteoporotic activity in mouse MC3T3-E1 cells assessed as formation of mineralized nodule after 14 days in presence of ascorbic acid and beta-glycerophosphate by Alizarin red S staining-based microscopic method; format: functional, cell-based
Procedure, shortened: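 MC3T3-E1 cells (2 × 10^4 cells/mL) in 400 μM ascorbic acid and 5 mM β-glycerophosphate, with or without compound, for 14 days. Fixed in 70% ethanol 30 min, stained 5 min with 2% Alizarin red S (pH 4.0), viewed by microscopy. Stain extracted with 10% cetylpyridinium chloride, A570 read.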

MC3T3-E1 [2] = assay: Increase in OPG mRNA expression in mouse MC3T3-E1 cells up to 4 uM after 48 hrs in presence of ascorbic acid and beta-glycerophosphate by real-time PCR analysis; format: functional, cell-based
Procedure, shortened: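 MC3T3-E1 cells stimulated with 400 μM ascorbic acid and 5 mM β-glycerophosphate, with or without compound, 48 h. TRIzol RNA, real-time RT-PCR: 40 cycles of 95 °C 20 s, 56 °C 20 s, 72 °C 30 s. Ct of each transcript […] β-actin Ct, expressed relative to control samples.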

MC3T3-E1 [3] = assay: Upregulation of OCN protein expression in mouse MC3T3-E1 cells up to 4 uM after 48 hrs in presence of ascorbic acid and beta-glycerophosphate by Western blot analysis; format: functional, cell-based
Mus musculus [4] = species on record: Mus musculus; assay: Activation of Wnt signaling pathway in mouse MC3T3-E1 cells assessed as increase in BMP2 protein expression up to 4 uM after 48 hrs in presence of ascorbic acid and beta-glycerophosphate by Western blot analysis; format: cell-based
Procedure, shortened: (§1)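 MC3T3-E1 cells given 400 μM ascorbic acid plus 5 mM β-glycerophosphate, exposed to test compound or not for 48 h. Lysed in boiling SDS sample buffer, protein measured by BCA. 40−50 μg of lysate run on 8% or 10% SDS-PAGE and transferred to PVDF. Blocked in 5% milk, probed with primary antibodies for 3 h at room temperature or overnight at 4 °C, detected by ECL.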

Mus musculus [5] = species on record: Mus musculus; assay: Activation of Wnt signaling pathway in mouse MC3T3-E1 cells assessed as increase in Smad protein expression up to 4 uM after 48 hrs in presence of ascorbic acid and beta-glycerophosphate by Western blot analysis; format: cell-based; procedure, shortened: as §1
Mus musculus [6] = species on record: Mus musculus; assay: Activation of Wnt signaling pathway in mouse MC3T3-E1 cells assessed as increase in Runx2 protein expression up to 4 uM after 48 hrs in presence of ascorbic acid and beta-glycerophosphate by Western blot analysis; format: cell-based; procedure, shortened: as §1
MC3T3-E1 [7] = assay: Upregulation of beta-catenin protein expression in mouse MC3T3-E1 cells after 48 hrs in presence of ascorbic acid and beta-glycerophosphate by Western blot analysis; format: functional, cell-based
[8] = Cytotoxicity against mouse osteoclasts assessed as effect on cell survival up to 4 uM after 72 hrs by MTT assay; format: cell-based, Osteoclast; conditions: read-out: Survival
Osteoclast = assay: Inhibition of RANKL/M-CSF-induced osteoclast differentiation in mouse bone marrow-derived osteoclasts assessed as downregulation of TRAP protein expression up to 4 uM after 48 hrs by Western blot analysis; format: functional, cell-based
Procedure, shortened: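 Mouse bone marrow cells were taken from 4-week-old mice and primed 24 h in 30 ng/mL M-CSF. They were then given 100 ng/mL RANKL plus 30 ng/mL M-CSF, with or without compound, for 48 h. Lysates were made in boiling SDS buffer and quantified by BCA. 40–50 μg was run on SDS-PAGE and immunoblotted on PVDF with β-actin reference and ECL read-out.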

Mus musculus [9] = assay: Anti-osteoporotic activity in ovariectomized ICR mouse assessed as increase in ratio of bone volume to tissue volume of femur at 2 to 10 mg/kg, po after 12 weeks by microcomputed tomography; format: functional, organism-based
Mus musculus [10] = assay: Anti-osteoporotic activity in ovariectomized ICR mouse assessed as suppression of changes in trabecular separation in femur at 2 to 10 mg/kg, po after 12 weeks by microcomputed tomography; format: functional, organism-based
Mus musculus [11] = assay: Effect on calcium level in serum of OVX-induced bone loss ICR mouse model at 2 mg/kg, po for 12 weeks by ELISA (reference value: 9.3 +/- 0.3 mg/dl); format: functional
Mus musculus [12] = assay: Effect on alkaline phosphatase activity in serum of OVX-induced bone loss ICR mouse model at 2 mg/kg, po for 12 weeks using p-NPP as substrate (reference value: 84.9 +/- 4.2 U/L); format: functional
Mus musculus [13] = assay: Effect on osteocalcin level in serum of OVX-induced bone loss ICR mouse model at 5 mg/kg, po for 12 weeks by ELISA (reference value: 176.9 +/- 4.7 ng/ml); format: functional
Mus musculus [14] = assay: Effect on C-terminal telopeptide level in serum of OVX-induced bone loss ICR mouse model at 2 mg/kg, po for 12 weeks by ELISA (reference value: 95.7 +/- 3.8 ng/ml); format: functional
Mus musculus [15] = assay: Effect on C-terminal telopeptide level in serum of OVX-induced bone loss ICR mouse model at 5 mg/kg, po for 12 weeks by ELISA (reference value: 95.7 +/- 3.8 ng/ml); format: functional
Mus musculus [16] = assay: Effect on C-terminal telopeptide level in serum of OVX-induced bone loss ICR mouse model at 10 mg/kg, po for 12 weeks by ELISA (reference value: 95.7 +/- 3.8 ng/ml); format: functional
[17] = biological target: T1, Catenin beta-1 (Mus musculus) (UniProt Q02248); assay: Downregulation of beta-catenin phosphorylated protein expression in mouse MC3T3-E1 cells up to 4 uM after 48 hrs in presence of ascorbic acid and beta-glycerophosphate by Western blot analysis; format: cell-based; procedure, shortened: as §1
T1 sequence (whole entry): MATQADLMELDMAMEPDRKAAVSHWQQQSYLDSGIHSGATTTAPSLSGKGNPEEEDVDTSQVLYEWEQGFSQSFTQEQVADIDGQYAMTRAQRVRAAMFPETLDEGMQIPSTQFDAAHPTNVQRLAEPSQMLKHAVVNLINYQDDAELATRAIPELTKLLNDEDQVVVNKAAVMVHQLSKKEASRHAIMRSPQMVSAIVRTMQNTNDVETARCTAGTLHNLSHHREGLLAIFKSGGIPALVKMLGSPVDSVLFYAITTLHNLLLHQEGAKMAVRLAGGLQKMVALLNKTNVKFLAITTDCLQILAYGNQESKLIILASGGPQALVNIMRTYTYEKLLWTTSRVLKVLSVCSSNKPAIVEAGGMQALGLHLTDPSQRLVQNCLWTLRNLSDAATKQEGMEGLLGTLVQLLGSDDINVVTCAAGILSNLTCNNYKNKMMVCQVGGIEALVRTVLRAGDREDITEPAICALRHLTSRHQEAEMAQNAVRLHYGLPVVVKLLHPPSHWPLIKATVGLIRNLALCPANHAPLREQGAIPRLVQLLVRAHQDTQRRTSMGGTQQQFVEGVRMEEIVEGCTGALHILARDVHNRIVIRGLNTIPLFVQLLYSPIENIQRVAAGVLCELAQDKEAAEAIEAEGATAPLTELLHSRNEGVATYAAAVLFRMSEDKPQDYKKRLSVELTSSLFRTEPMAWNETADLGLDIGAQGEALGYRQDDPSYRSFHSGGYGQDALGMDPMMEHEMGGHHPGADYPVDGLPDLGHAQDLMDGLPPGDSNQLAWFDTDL

C[C@]1(OC(=O)/C=C/c2ccccc2)C[C@@H](O)[C@]2(O)C=CO[C@@H](O[C@@H]3O[C@H](CO)[C@@H](O)[C@H](O)[C@H]3O)[C@@H]21 [HARPAGOSIDE]
Activity (MC3T3-E1 [1]): Dose-dependent effect | Activity (MC3T3-E1 [2]): Active | Activity (MC3T3-E1 [3]): Active | Activity (Mus musculus [4]): Active | Activity (Mus musculus [5]): Active | Activity (Mus musculus [6]): Active | Activity (MC3T3-E1 [7]): Dose-dependent effect | viability at 72 h [8]: > 85% | inhibition (Osteoclast): Active | Activity (Mus musculus [9]): Active | Activity (Mus musculus [10]): Active | Activity (Mus musculus [11]): 9.3 mg/dL | Activity (Mus musculus [12]): 78.5 U/L | Activity (Mus musculus [13]): 162.7 ng/mL | Activity (Mus musculus [14]): 88.5 ng/mL | Activity (Mus musculus [15]): 85.9 ng/mL | Activity (Mus musculus [16]): 80.7 ng/mL | Activity [17]: Active
